Compound activity from PubChem.
An excerpt weighted towards active compounds, which were near 2.3% of everything screened.
GSTO1 counter = inhibitors of recombinant GSTO1, primary screen, counter-screen for RBBP9 inhibitor project, biochemical, fluorescence polarization; AID 1974, 2009; inhibition, % at 5.96 µM; activity-based probe fluorescence polarization; hit rate 1.1% among 300,000; Glutathione S-transferase omega-1 (Homo sapiens), P78417;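 active = inhibition above the campaign mean inhibition plus 3 SD, cut at about 35% in these data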;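 also: 0% = GSTO1-1 with DMSO and 100% = wells lacking GSTO1-1 enzyme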
Target sequence (P78417 whole entry, looked up): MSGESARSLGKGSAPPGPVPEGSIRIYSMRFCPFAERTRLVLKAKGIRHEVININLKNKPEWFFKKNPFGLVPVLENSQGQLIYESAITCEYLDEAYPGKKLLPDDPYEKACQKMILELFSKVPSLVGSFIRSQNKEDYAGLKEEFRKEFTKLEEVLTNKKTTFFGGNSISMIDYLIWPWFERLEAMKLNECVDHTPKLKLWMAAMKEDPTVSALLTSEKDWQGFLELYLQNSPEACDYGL
RBBP9 inhibitor = human RBBP9 inhibitors, primary screen, biochemical, fluorescence polarization, FP-Rh probe, HTS | inhibition, % at 7.94 µM | recombinant RBBP9 | Serine hydrolase RBBP9 (Homo sapiens), O75884 | hit rate 0.2% among 220,000 | AID 1515, 2009;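 active = inhibition above the campaign mean of all tested compounds plus 3 SD, cut at about 14% in these data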;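 also: plate controls were DMSO wells with RBBP9 for no effect and wells lacking RBBP9 protein for full effect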
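Test system: recombinant human RBBP9. Quantity: 2.5 µM RBBP9 dispensing solution, before mixing. Detection: FP readout at 525/598 nm. Reagent: Serine-hydrolase probe FP-Rh, 375 nM pre-mixing. Measure: % inhibition. Control set: DMSO-treated enzyme wells and wells lacking RBBP9. Buffer or medium: Tris-NaCl-Pluronic buffer, pH 8.0. Times: preincubation 30 min plus labeling 45 min at 25 °C.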
Fam108B inh = mouse Fam108B serine hydrolase inhibitors, primary screen, counter-screen for RBBP9 inhibitor project, biochemical, fluorescence polarization; inhibition, % at 9.51 µM; recombinant Fam108B, FP-Rh probe fluorescence polarization; hit rate 0.33% among 300,000;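 active = inhibition above the screen mean inhibition plus 3 SD, computed separately per campaign, cut at about 18% in these data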;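 also: inhibitors lower polarization as less probe binds the enzyme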
PRMT1 inh = PRMT1 methyltransferase inhibitors, primary screen, biochemical, fluorescence polarization. Protein arginine N-methyltransferase 1 (Homo sapiens), Q99873. recombinant PRMT1, activity-based probe fluorescence polarization. inhibition, % at 2.79 µM. hit rate 1.3% among 370,000. AID 652257, 2013;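 active = inhibition above about 21% made by adding two undisclosed values, limit read from the data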
PME-1 primary = PME-1 inhibitors via competitive probe labeling, primary screen, biochemical, fluorescence polarization, FP-Rh probe, HTS; Protein phosphatase methylesterase 1 (Homo sapiens), Q9Y570; recombinant PME-1; inhibition, % at 5.9 µM; hit rate 0.53% among 320,000; AID 2130, 2009;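 active = inhibition above the campaign mean of all compounds plus 3 SD, cut at about 26% in these data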;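 also: competitive labeling of PME-1 active site by serine hydrolase directed probe; 0% = PME-1 with DMSO and 100% = wells lacking PME-1 enzyme; inhibitors block probe labeling so polarization falls and inhibition rises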
Target sequence (Q9Y570 whole entry, looked up): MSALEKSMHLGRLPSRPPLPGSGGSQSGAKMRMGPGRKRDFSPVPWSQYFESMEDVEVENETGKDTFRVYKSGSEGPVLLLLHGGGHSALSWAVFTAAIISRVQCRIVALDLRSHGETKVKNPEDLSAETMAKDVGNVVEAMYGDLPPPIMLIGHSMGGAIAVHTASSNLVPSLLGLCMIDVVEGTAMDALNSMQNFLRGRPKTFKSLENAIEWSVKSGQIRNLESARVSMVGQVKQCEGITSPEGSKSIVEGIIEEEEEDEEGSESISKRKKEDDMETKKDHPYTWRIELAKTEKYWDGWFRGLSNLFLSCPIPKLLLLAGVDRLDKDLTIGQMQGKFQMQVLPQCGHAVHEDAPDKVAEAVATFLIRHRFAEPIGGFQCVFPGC
PAD4 FP inh = human PAD4 inhibitors, primary screen, biochemical, fluorescence polarization, 1536-well format. Protein-arginine deiminase type-4 (Homo sapiens), Q9UM07. recombinant PAD4, RCA probe fluorescence polarization. hit rate 0.41% among 330,000. inhibition, % at 6.36 µM;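 active = percent inhibition above a cutoff equal to the mean of all tested compounds plus 3 SD, cut at about 15% in these data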;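 also: 0% = PAD4 with RCA probe and DMSO and 100% = probe without PAD4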
* marks the source's active call; other numbers are inactive results; / = no result given.

SMILES	GSTO1 counter	RBBP9 inhibitor	Fam108B inh	PRMT1 inh	PME-1 primary	PAD4 FP inh
CCOC(=O)c1sc(N)c(C(=O)OC)c1C	-1	1	-1	-4	2	0
N#CC(C#N)=C1c2cc(S(=O)(=O)NCCO)ccc2-c2ccc(S(=O)(=O)NCCO)cc21	6	-7	-1	4	2	-2
COc1cc(C2C(C#N)=C(N)Oc3n[nH]c(-c4cccs4)c32)cc(OC)c1O (centres undefined)	35*	1	1	-9	1	10
CCN(CC(=O)NCc1cccs1)C(=O)c1ccc(-c2ccc(F)cc2)o1	/	/	/	24*	/	0
COC(=O)CSc1nnnn1-c1ccccc1	9	9	1	-2	3	1
CC(C)COC(=O)c1ccc2c(c1O)C(=O)c1ccccc1C2=O	25	6	14	2	-2	-19
O=C(NCc1ccccc1F)C1CC(=O)N(Cc2ccco2)C1 (centres undefined)	/	/	/	0	/	/
S=c1[nH]nc(-c2ccco2)n1/N=C/c1ccccc1Cl	5	-8	2	8	6	2
CCC(Oc1ccccc1)C(=O)N(CC)CC(=O)NCc1ccc(F)cc1 (centres undefined)	/	/	/	2	/	/
OCCCCNCc1ccc(OCc2ccccc2Cl)cc1	-7	3	8	-1	-3	0
Clc1ccc(N=c2ssnc2Cl)nc1	19	1	0	21*	3	6
CC1CCC(NC(=O)C2(C)CCC(=O)N2Cc2cccnc2)CC1 (centres undefined)	4	-2	-2	-3	-3	-2
O=C(CC1SC2=NCCN2C1=O)Nc1ccccc1 (centres undefined)	4	-13	0	-1	6	-1
O=C(CSc1ccc2ccccc2c1)NCCc1ccc(O)c(O)c1	52*	1	-1	9	4	-1
COc1ccc(Nc2ncnc3sc(-c4ccccc4)cc23)cc1	-9	-13	12	4	34*	-4
Cc1ccc(Nc2c([N+](=O)[O-])ccc3c2=NC2(CCCCC2)N=3)cc1	22	-8	16	5	31*	-2
O=C(NNC(=O)c1ccccc1F)c1cccc(-n2cccc2)c1	36*	/	2	4	-5	-1
Fc1ccc(-c2ccnc(=S)[nH]2)cc1	15	-4	-1	23*	-7	12
CSc1nsc(SC)c1C(=O)Nc1ccc(C)cc1	5	0	-1	0	1	-1
Cc1ccc(S(=O)(=O)/N=C2/NC(=O)/C(=C\c3ccccc3)S2)cc1	/	/	/	0	/	-7
O=S(=O)(c1ccc(N=C2NN=C(c3cc(F)ccc3F)CS2)cc1)N1CCOCC1	/	-2	/	55*	/	/
COc1oc(-c2ccccc2C)nc1C(F)(F)F	8	-2	-2	-3	3	-4
C=CC[C@]1(c2ccccc2)C(=O)N2C[C@H]3CON(C)[C@H]3C[C@H]2c2ccccc21	/	/	/	2	/	/
O=C(CN1C(=O)CNC1=O)Nc1ccc(Cl)cc1	-15	6	0	-4	-5	-7
COc1ccccc1Nc1nc(C)cs1	1	-2	1	2	-1	-9
SMILES	GSTO1 counter	RBBP9 inhibitor	Fam108B inh	PRMT1 inh	PME-1 primary	PAD4 FP inh
CC1=NC(=O)C(N=Nc2cccc(O)c2)N1c1ccccc1 (centres undefined)	-4	-8	4	1	30*	3
COC1=C(Nc2ccccc2OC)C(=O)c2ccccc2C1=O	10	-3	3	5	-2	-5
S=C1NC(c2ccccc2)=NCN1c1ccc(Cl)cc1	1	-8	5	-1	4	0
COc1ccccc1NC(=S)OCCN1CCCC12CCC(c1ccccc1)CC2 (centres undefined)	/	/	/	22*	/	/
COc1ccc(S(=O)(=O)Nc2ccc(Oc3ccsc3C(=O)O)cc2)cc1	35*	/	-5	-1	1	0
O=C(Nc1ccc(S(=O)(=O)NCc2ccccc2)cc1)c1ccc(Br)o1	-11	-11	-6	-2	-6	-7
COCCN=c1scc(-c2cc(OC)c(OC)c(OC)c2)n1/N=C/c1c(C)[nH]c2ccccc12	-2	-7	4	-2	27*	-7
CCOCCCNC(=O)C1CCN(S(=O)(=O)c2cc(Br)cc3c2N(C(=O)CC)CC3)CC1	4	/	-5	3	-2	-4
O=C(CNc1cccc2ccccc12)N/N=C/C=C/c1ccco1	13	0	2	2	74*	-6
Nc1ccc(Nc2nc3ccccc3[nH]2)cc1	7	/	17	6	40*	-2
CN(C)CCCn1c(SCC(=O)N2CC(=O)Nc3ccccc32)nc2ccccc2c1=O	8	1	4	21*	4	2
CC1=NN(c2ccccc2)C(=O)/C1=C\C=C1/N(C)c2ccccc2C1(C)C	72*	7	-1	-2	3	-9
CCOc1ccc(N2C(=O)C(Cl)=C(Nc3ccccc3O)C2=O)cc1	19	-1	-1	22*	7	-4
O=C(Nc1cc(S(=O)(=O)N2CCOCC2)ccc1O)c1ccc2c(c1)S(=O)(=O)c1ccccc1C2=O	0	-6	5	21*	1	-2
O=C1Nc2c(Cl)cc(Cl)cc2C12Nc1ccccc1S2 (centres undefined)	/	/	/	23*	/	/
CCCN1CCCc2cc(CN)ccc21	64*	1	11	8	7	28*
c1ccc(CCn2nnnc2CN2CCCc3ccccc32)cc1	6	2	0	25*	0	2
CC(=O)Nc1ccc(S(=O)(=O)Nc2nc3ccccc3nc2Nc2ccc(N)cc2)cc1	22	13	8	23*	9	0
CC1(OC(=O)c2ccc(Cl)nc2)C(=O)C=C2C=C(c3ccsc3)OC=C2C1=O (centres undefined)	24	/	5	/	-1	-5
CN(C)CCCN1c2ccc([N+](=O)[O-])cc2CCc2cc([N+](=O)[O-])ccc21	-5	/	3	22*	2	-3
CCCCN(C)c1nc(-c2ccco2)c2c(c1C#N)CC(C)(C)OC2	-12	-6	0	21*	-4	-5
CCOC(=O)/C(C#N)=C1/C=Nc2ccccc2N1	-4	-9	2	0	3	3
O=C(O)c1cc(N/N=C/C(Cl)=C/c2ccccc2)ccc1Cl	40*	-1	5	3	11	1
